Compound activity (PubChem BioAssay)
Sampled rows, rich in hits. Any-hit rate of the full collection: about 4%.
CHO parental Ca: signal in parental CHO cells, OX1R antagonist counter-screen. parental CHO-K1, ATP-induced calcium, Fluo-8 fluorescence. inhibition, % at 5.6 µM. actives 0.63% (n = 330,000). AID 463079;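 active means inhibition above that plate's mean sample inhibition plus 3 SD, cut at about 26% in these data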;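 further: 0% = ATP-challenged DMSO wells and 100% = DMSO wells without ATP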
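Material – parental CHO cells · Reagent – ATP stimulus · Compound – single nominal dose of 5.6 µM per compound · Detection – Fluo-8 fluorescence · Read-out basis – percent inhibition of calcium signal · Controls – ATP-challenged DMSO wells low, unchallenged DMSO wells high · Repeats – no replicates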
TAAR1 antagonist: human TAAR1 antagonism; Q96RJ0; CHO RD-HGA16 TAAR1, Fluo-8 calcium fluorescence, antagonist; inhibition, % at 3 µM; actives 1.5% (n = 360,000); AID 624466;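 active means inhibition above a per-plate cutoff, the mean inhibition of test compounds on that plate plus 3 SD, cut at about 49% in these data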;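 further: 0% = DMSO plus EC80 beta-PEA response and 100% = DMSO alone without agonist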
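Material: RD-HGA16 CHO cells with stable hTAAR1 and Gα16; Dosing: single nominal final test compound concentration of 3 µM; Schedule: seeding 17-24 h prior, 75-min 37 °C, 30-min RT dye loading; Detection: kinetic Fluo-8 calcium fluorescence measurement; Measure: % inhibition from peak post-agonist over basal fluorescence ratio; Benchmarks: vehicle and agonist controls.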
NTR1 ag: NTR1 (human) agonism; NTR1-U2OS beta-arrestin-GFP spot imaging, agonist mode; activation, % at 20 µM; actives 0.17% (n = 330,000);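 active means activation at or above 40% of the spot to cytoplasm intensity ratio, with at least 20 cells analyzed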;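 further: 0% = DMSO without peptide and 100% = 100 nM NTR1 peptide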
Target sequence (P30989 whole entry, looked up): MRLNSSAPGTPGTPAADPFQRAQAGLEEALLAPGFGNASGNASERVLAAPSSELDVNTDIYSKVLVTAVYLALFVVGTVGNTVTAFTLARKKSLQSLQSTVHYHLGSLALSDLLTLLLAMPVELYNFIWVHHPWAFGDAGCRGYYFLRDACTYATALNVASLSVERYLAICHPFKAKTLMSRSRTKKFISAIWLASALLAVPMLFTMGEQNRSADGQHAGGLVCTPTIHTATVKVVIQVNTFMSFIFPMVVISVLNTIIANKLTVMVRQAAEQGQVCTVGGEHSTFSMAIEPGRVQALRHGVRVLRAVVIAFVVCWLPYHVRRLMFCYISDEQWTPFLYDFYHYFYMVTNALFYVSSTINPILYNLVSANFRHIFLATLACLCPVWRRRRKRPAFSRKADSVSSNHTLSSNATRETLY
OX1R antag-1: blocks the human orexin 1 receptor. O43613. AID 485270. actives 1.8% (n = 330,000). OX1R-expressing cells, FRET antagonist read-out. inhibition, % at 6.6 µM; in the data active means inhibition mostly above about 38%, no sharp cut-off; inactive means mostly below about 40%;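 further: 0% = agonist challenge alone and 100% = reference antagonist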
OX1R antag-2: antagonists of human orexin 1 receptor | O43613 | CHO/OX1R cells, Fluo-8 calcium fluorescence, orexin A | inhibition, % at 5 µM | actives 0.43% (n = 330,000) | AID 434989;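 active means inhibition above its plate's threshold, mean inhibition of all tested compounds on the plate plus 3 SD, cut at about 37% in these data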;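 further: 0% = orexin A challenge wells and 100% = SB-334867-A antagonist wells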
TAAR1 ag: agonists of human TAAR1 | Q96RJ0 | actives 0.99% (n = 360,000) | CHO RD-HGA16 TAAR1, Fluo-8 calcium fluorescence; vehicle wells 0%, saturating PEA agonist 100% | activation, % at 3 µM;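 active means activation above the mean activation of all test compounds in the run plus 3 SD, cut at about 38% in these data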
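System: CHO-derived RD-HGA16 cells with stable Gα16 and human TAAR1 / Times: 17-24 h plating, Fluo-8 75 min 37 °C, 30 min RT / Technique: calcium-sensitive Fluo-8 signal, excitation 470-495, emission 515-575 nm / Measure: % activation relative to PEA EC100 response / Benchmarks: DMSO and PEA EC100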
Active calls of the source: *; . = no result given.

SMILES | CHO parental Ca | TAAR1 antagonist | NTR1 ag | OX1R antag-1 | OX1R antag-2 | TAAR1 ag
CCOc1ccc(NC(=O)CSCc2cnn(-c3ccccc3)c2-n2cccc2)cc1 | -12.2 | 7.7 | 0.0 | 76.4* | -37.4 | 0.3
C=CCN1C(=O)c2n[nH]c(C(C)C)c2C1c1ccccc1 (stereo not given) | . | 5.7 | . | . | . | -1.8
COc1ccc(-c2csc(NC(=O)CCn3cnc4ccccc4c3=O)n2)cc1OC | -15.1 | 55.2* | -0.2 | 15.3 | -9.4 | 19.8
O=C(CSc1nc2ncc(Br)cc2[nH]1)c1ccc([N+](=O)[O-])cc1 | 9.2 | -1.7 | 2.7 | 9.6 | 3.9 | 0.3
CCOC(=O)CSc1nc(-c2ccccc2)nc2ccccc12 | -18.0 | 3.5 | 7.0 | 37.6* | -15.0 | 13.1
Cc1cc(C(=O)NCc2cc(F)cc3c2OCOC3)nn1C | -14.1 | -19.6 | -1.1 | -0.3 | -14.2 | 0.8
O=C(Nc1cccnc1)Nc1ccc(F)c(Cl)c1 | -1.9 | 5.6 | 0.7 | 7.4 | 12.0 | 51.2*
O=C1c2[nH]c3ccccc3c2CC1N1C(=O)c2ccccc2C1=O (stereo not given) | . | 51.7* | . | . | . | 20.9
CC(C)C1C(=O)N(Cc2cn(CCC3OCCCO3)nn2)CCS(=O)(=O)N1Cc1ccc(-c2ccc(Cl)cc2)cc1 (stereo not given) | . | -13.7 | . | . | . | 1.0
C[C@H]1CN([C@@H](C)CO)C(=O)Cc2cc(NC(=O)CCC(F)(F)F)ccc2O[C@H]1CN(C)S(=O)(=O)c1ccc(Cl)cc1 | -35.6 | 6.6 | 0.1 | 9.8 | -36.3 | 13.5
Cc1ccc(CNC(=O)C2CCN(C(=O)Nc3ccc(C)cc3)CC2)cc1 | . | 1.5 | -0.5 | . | . | -0.9
O=C(COC(=O)c1cc([N+](=O)[O-])ccc1N1CCOCC1)NC1CCS(=O)(=O)C1 (stereo not given) | -5.6 | -27.0 | -0.2 | 21.1 | -9.1 | 0.8
CCSC(=O)NC1CCCCC1 | -3.5 | -18.4 | -0.8 | 7.7 | -7.3 | 0.7
CCOc1ccc2c(c1)c1nnc(SCC(=O)NC3CC3)nc1n2C | -1.3 | -2.7 | -0.8 | 57.0 | -6.7 | -2.4
O=C(CC(=O)N/N=C/c1ccccc1)NCc1ccccc1 | 8.3 | -4.3 | -1.0 | 17.1 | 8.7 | 20.7
CCCCn1c(N)c(N(CC(C)C)C(=O)c2cc(Cl)nc3ccccc23)c(=O)[nH]c1=O | -4.6 | -14.6 | -0.6 | 14.4 | -17.7 | 0.1
COc1cccc(C(=O)COC(=O)COc2c(C)cc(C)cc2C)c1 | -10.9 | 15.2 | -1.0 | 2.4 | -9.3 | 6.4
O=C1CCC(C(=O)N2CCN(c3cnccn3)CC2)CN1CCc1ccccc1 (stereo not given) | . | -4.3 | . | . | . | 0.7
O=C1c2cccc3c([N+](=O)[O-])ccc(c23)C(=O)N1c1ccccn1 | 17.4 | 27.4 | -1.6 | 67.9* | 19.7 | 0.8
CC(C)C(NS(=O)(=O)c1cccc2nsnc12)C(=O)NC1CCCCC1C (stereo not given) | -11.7 | . | 0.0 | 45.7* | -7.4 | .
O=C(NC1CC1)c1ccc2c(c1)N(Cc1ccc(Cl)cc1)CCS2 | -34.9 | -9.9 | 2.4 | 45.7* | -21.5 | -4.1
COc1cccc(CN2C(=NC(=O)C3CCCO3)SC3CS(=O)(=O)CC32)c1 (stereo not given) | . | -9.6 | . | . | . | 0.9
O=C(O)c1ccc(C(=O)c2ccc3c(c2)C(=O)N(CCO)C3=O)cc1 | 9.0 | -2.6 | 0.0 | 74.1* | -3.8 | 1.6
O=C1CCC(N2C(=O)c3ccccc3C2=O)C(=O)N1 (stereo not given) | -2.8 | -8.3 | 1.8 | 15.0 | -2.5 | 1.9
Cc1ccc(Nc2nc(CSc3nnc(-c4cccnc4)n3-c3ccccc3C)cs2)cc1 | -38.3 | -45.1 | 2.9 | 67.0* | -6.3 | -2.1
COc1ccc(C(=O)NNC(=S)NC(=O)c2ccc(F)cc2)cc1Br | 29.2 | 6.5 | 1.3 | 4.2 | 47.8* | 51.3*
O=C(C(=O)N1CCC(CNS(=O)(=O)c2ccccc2)CC1)c1cc2ccccc2o1 | . | -25.0 | . | . | . | 3.6
CCOc1ccc(/C=N/NC(=O)c2ccccc2Cl)cc1CN1CC2CC(C1)c1cccc(=O)n1C2 (stereo not given) | -30.1 | 7.7 | 5.0 | 36.8* | -14.5 | -1.6
O=C(Nc1ccc(-n2ccc(C(F)(F)F)n2)cc1)Nc1cccc(Cl)c1 | 22.3 | 34.4 | 15.4 | 30.6 | 57.0* | 13.2
